# From ChEMBL document CHEMBL3526018, “Metabolites of PPI-2458, a selective, irreversible inhibitor of methionine aminopeptidase-2: structure determination and in vivo activity” (Drug Metab Dispos, 2013)
# Calls of active or inactive are those of the source. The calls are words filed in the database; no cut-off is given here.
# Experiments:
# [1] = test system: Rattus norvegicus; assay: Inhibition of MetAP2 level in Sprague-Dawley rat lymph nodes assessed as free enzyme level at 3 mg/kg, po by ELISA; assay type: functional, organism-based; design: dose 3 mg/kg
# Method in brief: (§1)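 Male Sprague-Dawley rats (200-225 g, n=3 per group) were dosed once IV at 0.3 mg/kg or PO at 0.3 or 3.0 mg/kg, in 11% HPCD in water. Blood, liver, lung, thymus and pooled non-mesenteric lymph nodes were taken at ~24 h and lysed or homogenized with NP-40. Free MetAP2 was measured by ELISA and expressed as % of vehicle.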
# [2] = Metabolic stability in monkey liver microsomes assessed as retention time of ((3R,4S,5S,6R)-4-((2R,3R)-3-(((S)-3,3-dimethyloxiran-2-yl)methyl)-2-methyloxiran-2-yl)-5-methoxy-1-oxaspiro[2.5]octan-6-yl ((R)-1-amino-3-methyl-1-oxobutan-2-yl)carbamate) at 5 mM by LC/MS analysis; assay type: ADME, Macaca mulatta; conditions: rhesus monkey, 5000 µM
# Method in brief: (§2)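 Liver microsomes (pooled male/female) in 100 mM KPO4 pH 7.4 with PPI-2458 (5 mM stock), pre-incubated 5 min at 37°C, then 10 mM NADPH added; 20 min at 37°C with shaking. Time-zero and no-NADPH controls. Quenched with CH3CN; supernatant dried and redissolved in water. Analysed by LC-MS, ESI+ full scan 300–800 amu, C18 column, 10→50% B gradient.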
# [3] = test system: Liver microsome; assay: Metabolic stability in rat liver microsomes assessed as retention time of ((3R,4S,5S,6R)-5-methoxy-4-((2R,3R)-2-methyl-3-(3-methylbut-2-en-1-yl)oxiran-2-yl)-1-oxaspiro[2.5]octan-6-yl ((R)-1-amino-3-hydroxy-3-methyl-1-oxobutan-2-yl)carbamate) at 5 mM by LC/MS analysis; assay type: ADME; conditions: 5000 µM; method in brief: as §2
# [4] = test system: Rattus norvegicus; assay: Inhibition of MetAP2 level in Sprague-Dawley rat lung assessed as free enzyme level at 0.3 mg/kg, iv by ELISA; assay type: functional, organism-based; design: dose 0.3 mg/kg; method in brief: as §1
# [5] = test system: CYP3A5 (Homo sapiens); assay: Activity of human recombinant CYP3A5 assessed as ((3R,4S,5S,6R)-5-methoxy-4-((2R,3R)-2-methyl-3-(3-methylbut-2-en-1-yl)oxiran-2-yl)-1-oxaspiro[2.5]octan-6-yl ((R)-1-amino-3-hydroxy-3-methyl-1-oxobutan-2-yl)carbamate) formation per pmol of enzyme
# [6] = test system: CYP3A5 (Homo sapiens); assay: Ratio of Vmax to Km for human recombinant CYP3A5 assessed as ((3R,4S,5S,6R)-4-((2R,3R)-3-(((R)-3,3-dimethyloxiran-2-yl)methyl)-2-methyloxiran-2-yl)-5-methoxy-1-oxaspiro[2.5]octan-6-yl ((R)-1-amino-3-methyl-1-oxobutan-2-yl)carbamate) formation; conditions: recombinant enzyme
# [7] = AUC (0 to infinity) in non-Hodgkin lymphoma patient at 15 mg, po alternate days for 21 days; assay type: ADME, organism-based; design: dose 15 mg, route oral, time infinity; conditions: human, in vivo
# Method in brief: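 Oral PPI-2458 given every other day to lymphoma patients. Plasma sampled pre-dose and at 15 min, 30 min, 1, 2, 3, 4, 6, 8, 24 and 48 h after the first dose. Parent and metabolites were measured by LC-MS/MS after protein precipitation, evaporation and reconstitution. CL/F was computed only for parent and summed analytes. For metabolites, t1/2 is an apparent first-phase value.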
# [8] = test system: Liver microsome; assay: Metabolic stability in rat liver microsomes assessed as retention time of ((3R,4S,5S,6R)-4-((2R,3R)-3-(((S)-3,3-dimethyloxiran-2-yl)methyl)-2-methyloxiran-2-yl)-5-methoxy-1-oxaspiro[2.5]octan-6-yl ((R)-1-amino-3-methyl-1-oxobutan-2-yl)carbamate) at 5 mM by LC/MS analysis; assay type: ADME; conditions: 5000 µM; method in brief: as §2
# [9] = biological target: T1, Cytochrome P450 3A4 (Homo sapiens, UniProt P08684); assay: Inhibition of CYP3A4 activity in human liver microsomes assessed as dibenzo fluuorescene oxidation up to 40 uM; assay type: ADME
# T1 sequence (P08684 whole entry): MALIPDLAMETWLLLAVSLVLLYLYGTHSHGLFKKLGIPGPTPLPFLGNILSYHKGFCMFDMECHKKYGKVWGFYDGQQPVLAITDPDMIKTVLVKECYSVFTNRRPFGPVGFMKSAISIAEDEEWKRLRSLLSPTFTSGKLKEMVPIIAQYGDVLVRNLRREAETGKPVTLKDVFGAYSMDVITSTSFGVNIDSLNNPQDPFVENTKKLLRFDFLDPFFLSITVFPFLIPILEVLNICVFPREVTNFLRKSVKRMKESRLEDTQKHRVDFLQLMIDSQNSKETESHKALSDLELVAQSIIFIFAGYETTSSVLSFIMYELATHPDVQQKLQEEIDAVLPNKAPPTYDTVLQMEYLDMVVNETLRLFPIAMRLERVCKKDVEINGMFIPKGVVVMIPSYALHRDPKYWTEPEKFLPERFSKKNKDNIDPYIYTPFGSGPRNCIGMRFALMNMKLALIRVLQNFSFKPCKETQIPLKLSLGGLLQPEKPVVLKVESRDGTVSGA
# [10] = test system: Liver microsome; assay: Metabolic stability in human liver microsomes assessed as retention time of ((3R,4S,5S,6R)-4-((2R,3R)-3-(((S)-3,3-dimethyloxiran-2-yl)methyl)-2-methyloxiran-2-yl)-5-methoxy-1-oxaspiro[2.5]octan-6-yl ((R)-1-amino-3-methyl-1-oxobutan-2-yl)carbamate) at 5 mM by LC/MS analysis; assay type: ADME; conditions: 5000 µM
# [11] = test system: CYP3A4 (Homo sapiens); assay: Activity of human recombinant CYP3A4 assessed as ((3R,4S,5S,6R)-4-((2R,3R)-3-((E)-4-hydroxy-3-methylbut-2-en-1-yl)-2-methyloxiran-2-yl)-5-methoxy-1-oxaspiro[2.5]octan-6-yl((R)-1-amino-3-methyl-1-oxobutan-2-yl)carbamate) formation per pmol of enzyme
# [12] = test system: Liver microsome; assay: Metabolic stability in dog liver microsomes assessed as retention time of ((3R,4S,5S,6R)-5-methoxy-4-((2R,3R)-2-methyl-3-(3-methylbut-2-en-1-yl)oxiran-2-yl)-1-oxaspiro[2.5]octan-6-yl ((R)-1-amino-3-hydroxy-3-methyl-1-oxobutan-2-yl)carbamate) at 5 mM by LC/MS analysis; assay type: ADME, Canis lupus familiaris; conditions: 5000 µM
# [13] = Metabolic stability in monkey liver microsomes assessed as retention time of ((3R,4S,5S,6R)-4-((2R,3R)-3-((E)-4-hydroxy-3-methylbut-2-en-1-yl)-2-methyloxiran-2-yl)-5-methoxy-1-oxaspiro[2.5]octan-6-yl((R)-1-amino-3-methyl-1-oxobutan-2-yl)carbamate) at 5 mM by LC/MS analysis; assay type: ADME, Macaca mulatta; conditions: rhesus monkey, 5000 µM; method in brief: as §2
# [14] = test system: Liver; assay: Metabolic stability in mouse liver microsomes assessed as retention time of ((3R,4S,5S,6R)-5-methoxy-4-((2R,3R)-2-methyl-3-(3-methylbut-2-en-1-yl)oxiran-2-yl)-1-oxaspiro[2.5]octan-6-yl ((R)-1-amino-3-hydroxy-3-methyl-1-oxobutan-2-yl)carbamate) at 5 mM by LC/MS analysis; assay type: ADME; conditions: 5000 µM; method in brief: as §2
# [15] = test system: CYP3A5 (Homo sapiens); assay: Ratio of Vmax to Km for human recombinant CYP3A5 assessed as ((3R,4S,5S,6R)-4-((2R,3R)-3-(((S)-3,3-dimethyloxiran-2-yl)methyl)-2-methyloxiran-2-yl)-5-methoxy-1-oxaspiro[2.5]octan-6-yl ((R)-1-amino-3-methyl-1-oxobutan-2-yl)carbamate) formation; conditions: recombinant enzyme
# [16] = Metabolic stability in monkey liver microsomes assessed as retention time of ((3R,4S,5S,6R)-5-methoxy-4-((2R,3R)-2-methyl-3-(3-methylbut-2-en-1-yl)oxiran-2-yl)-1-oxaspiro[2.5]octan-6-yl ((R)-1-amino-3-hydroxy-3-methyl-1-oxobutan-2-yl)carbamate) at 5 mM by LC/MS analysis; assay type: ADME, Macaca mulatta; conditions: rhesus monkey, 5000 µM; method in brief: as §2
# [17] = Oral steady-state volume of distribution in non-Hodgkin lymphoma patient at 15 mg, po alternate days for 21 days; assay type: ADME, organism-based; conditions: human, in vivo, read-out: Vss/F
# Method in brief: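 Non-Hodgkin lymphoma patients given oral capsules every other day for 21 days. Plasma sampled predose and at 15, 30 min and 1, 2, 3, 4, 6, 8, 24, 48 h after the first dose. Protein precipitated, extract reconstituted, parent and metabolites quantified by validated LC-MS/MS. CL/F and Vss/F derived from the administered dose.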
# [18] = biological target: T1, Cytochrome P450 3A4; assay: Inhibition of CYP3A4 activity in human liver microsomes using testosterone as a substrate by LC/MS analysis; assay type: ADME
smiles,measurement,setting,value
CO[C@@H]1[C@H](OC(=O)N[C@@H](C(N)=O)C(C)C)CC[C@]2(CO2)[C@H]1[C@@]1(C)O[C@@H]1CC=C(C)C [PPI-2458],inhibition,[1],Active
same,Drug metabolism,[2],metabolite_detected
same,Drug metabolism,[3],metabolite_detected
same,inhibition,[4],Active
same,Vmax,[5],1.58 pmol/min
same,Vmax/Km,[6],0.17 µL/min
same,AUC(0-inf),[7],44.1 ng·h/mL
same,Drug metabolism,[8],metabolite_detected
same,inhibition (INH),[9],Not Active
same,Drug metabolism,[10],metabolite_detected
same,Vmax,[11],1.41 pmol/min
same,Drug metabolism,[12],metabolite_detected
same,Drug metabolism,[13],metabolite_detected
same,Drug metabolism,[14],metabolite_detected
same,Vmax/Km,[15],0.09 µL/min
same,Drug metabolism,[16],metabolite_detected
same,Vd/F,[17],415 L
same,Ki,[18],287 µM
